Reference: ChEMBL document CHEMBL1124203, “Phosphinic acid inhibitors of D-alanyl-D-alanine ligase” (J Med Chem, 1988)
In brackets after ≈: the same amount, converted by molar mass.

Experiments:
Salmonella typhimurium [1] = assay: Minimum inhibitory concentration required for inhibition of D-alanyl-D-alanine ligase from Salmonella Typhimurium 3860; type: functional, Salmonella enterica subsp. enterica serovar Typhimurium; settings: Salmonella enterica
How it was run: (§1)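 Organisms were mostly subcultured from agar into trypticase soy broth, 35 °C for 20 h; Pseudomonas was shaken at 250 rpm. MIC was the lowest concentration giving no visible growth or fewer than five colonies per spot.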

Enterococcus faecalis [2] = assay: Minimum inhibitory concentration required for inhibition of D-alanyl-D-alanine ligase from Streptococcus faecalis 2864; type: functional; how it was run: as §1
Escherichia coli [3] = assay: Minimum inhibitory concentration required for inhibition of D-alanyl-D-alanine ligase from Escherichia coli 2891; type: functional; how it was run: as §1
Staphylococcus aureus [4] = assay: Minimum inhibitory concentration required for inhibition of D-alanyl-D-alanine ligase from Staphylococcus aureus 2865; type: functional; how it was run: as §1
Pseudomonas aeruginosa [5] = assay: Minimum inhibitory concentration required for inhibition of D-alanyl-D-alanine ligase from Pseudomonas aeruginosa 4279; type: functional
How it was run: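 Inocula were subcultured from agar into trypticase soy broth and grown at 35 °C for 20 h, with the Pseudomonas strain shaken at 250 rpm. MIC was taken as the lowest concentration giving no visible growth or fewer than five colonies per inoculation spot.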

[6] = test system: D-alanine--D-alanine ligase (Enterococcus faecalis); assay: ATP dependent inhibition of D-alanine--D-alanine ligase after 24 hours at 10 uM concentration
Escherichia coli [7] = assay: Minimum inhibitory concentration required for inhibition of D-alanyl-D-alanine ligase from Escherichia coli Tem 2+ 4351; type: functional; how it was run: as §1
Enterobacter cloacae [8] = assay: Minimum inhibitory concentration required for inhibition of D-alanyl-D-alanine ligase from cloacae 2647; type: functional; how it was run: as §1
Proteus vulgaris [9] = assay: Minimum inhibitory concentration required for inhibition of D-alanyl-D-alanine ligase from proteus vulgaris 2829; type: functional; how it was run: as §1
Escherichia coli [10] = assay: Minimum inhibitory concentration required for inhibition of D-alanyl-D-alanine ligase from Escherichia coli DC2 4353; type: functional; how it was run: as §1
Klebsiella pneumoniae [11] = assay: Minimum inhibitory concentration required for inhibition of D-alanyl-D-alanine ligase from Klebsiella pneumoniae 4005; type: functional; how it was run: as §1
[12] = test system: D-alanine--D-alanine ligase (Enterococcus faecalis); assay: ATP dependent inhibition of D-alanine--D-alanine ligase after 4 hours at 10 uM concentration
Serratia marcescens [13] = assay: Minimum inhibitory concentration required for inhibition of D-alanyl-D-alanine ligase from Serratia marcescens 2840; type: functional; how it was run: as §1
Escherichia coli [14] = assay: Minimum inhibitory concentration required for growth inhibition of Escherichia coli DC2 4353
Enterobacter cloacae [15] = assay: Minimum inhibitory concentration required for growth inhibition of cloacae 2647
Escherichia coli [16] = assay: Minimum inhibitory concentration required for growth inhibition of Escherichia coli 2891
Enterococcus faecalis [17] = assay: Minimum inhibitory concentration required for growth inhibition of Streptococcus faecalis 2864
Staphylococcus aureus [18] = assay: Minimum inhibitory concentration required for growth inhibition of Staphylococcus aureus 2865
Proteus vulgaris [19] = assay: Minimum inhibitory concentration required for growth inhibition of proteus vulgaris 2829
Serratia marcescens [20] = assay: Minimum inhibitory concentration required for growth inhibition of Serratia marcescens 2840
Salmonella typhimurium [21] = assay: Minimum inhibitory concentration required for growth inhibition of Salmonella Typhimurium 3860; settings: Salmonella enterica subsp. enterica serovar Typhimurium
Klebsiella pneumoniae [22] = assay: The inhibition of D-alanyl-D-alanine ligase from Klebsiella pneumoniae 4005 in the presence of F-D-Ala ug/mL; type: functional
Enterococcus faecalis [23] = assay: Minimum inhibitory concentration required for inhibition of D-alanyl-D-alanine ligase from Streptococcus faecalis 2864 in the presence of F-D-Ala ug/mL; type: functional
Pseudomonas aeruginosa [24] = assay: Minimum inhibitory concentration required for inhibition of D-alanyl-D-alanine ligase from Pseudomonas aeruginosa 4279 in the presence of F-D-Ala ug/mL; type: functional
Escherichia coli [25] = assay: Minimum inhibitory concentration required for inhibition of D-alanyl-D-alanine ligase from Escherichia coli Tem 2+ 4351 in the presence of F-D-Ala ug/mL; type: functional
Pseudomonas aeruginosa [26] = assay: Minimum inhibitory concentration required for growth inhibition of Pseudomonas aeruginosa 4279
Klebsiella pneumoniae [27] = assay: Minimum inhibitory concentration required for growth inhibition of Klebsiella pneumoniae 4005

| SMILES | MIC (Enterococcus faecalis [2]) | MIC (Pseudomonas aeruginosa [5]) | inhibition [6] | MIC (Escherichia coli [7]) | MIC (Klebsiella pneumoniae [11]) | inhibition [12] | MIC (Escherichia coli [14]) | MIC (Enterobacter cloacae [15]) | MIC (Escherichia coli [16]) | MIC (Enterococcus faecalis [17]) | MIC (Staphylococcus aureus [18]) | MIC (Proteus vulgaris [19]) | MIC (Serratia marcescens [20]) | MIC (Salmonella typhimurium [21]) | MIC (Pseudomonas aeruginosa [26]) | MIC (Klebsiella pneumoniae [27]) | further results |
| --- | --- | --- | --- | --- | --- | --- | --- | --- | --- | --- | --- | --- | --- | --- | --- | --- | --- |
| CCCCCCCC(CP(=O)(O)[C@@H](C)N)C(=O)O (some centres undefined) | 64 mg/L (≈ 229 µM) | > 256 mg/L | 53% | 128 mg/L (≈ 458 µM) | 64 mg/L (≈ 229 µM) | 75% |  |  |  |  |  |  |  |  |  |  | MIC (Salmonella typhimurium [1]): 128 mg/L (≈ 458 µM); MIC (Escherichia coli [3]): 128 mg/L (≈ 458 µM); MIC (Staphylococcus aureus [4]): 128 mg/L (≈ 458 µM); MIC (Enterobacter cloacae [8]): 256 mg/L (≈ 917 µM); MIC (Proteus vulgaris [9]): 128 mg/L (≈ 458 µM); MIC (Escherichia coli [10]): 32 mg/L (≈ 115 µM); MIC (Serratia marcescens [13]): > 256 mg/L |
| CCC(CP(=O)(O)C(C)N)C(=O)O (centres undefined) |  |  |  |  |  |  | 8 mg/L (≈ 38.2 µM) | 256 mg/L (≈ 1220 µM) | 256 mg/L (≈ 1220 µM) | 2 mg/L (≈ 9.56 µM) | > 256 mg/L | 128 mg/L (≈ 612 µM) | > 256 mg/L | > 256 mg/L |  |  |  |
| C[C@@H](CP(=O)(O)[C@@H](C)N)C(=O)O | 128 mg/L (≈ 656 µM) | 128 mg/L (≈ 656 µM) |  | 128 mg/L (≈ 656 µM) | 128 mg/L (≈ 656 µM) |  |  |  |  |  |  |  |  |  |  |  | MIC (Klebsiella pneumoniae [22]): 128 mg/L; MIC (Enterococcus faecalis [23]): 8 mg/L; MIC (Pseudomonas aeruginosa [24]): 128 mg/L; MIC (Escherichia coli [25]): 128 mg/L |
| CC(N)P(=O)(O)CC(CCCc1ccccc1)C(=O)O (centres undefined) |  |  |  |  |  |  | 128 mg/L (≈ 428 µM) | > 256 mg/L | 128 mg/L (≈ 428 µM) | 256 mg/L (≈ 855 µM) | 256 mg/L (≈ 855 µM) | > 256 mg/L | > 256 mg/L | 128 mg/L (≈ 428 µM) | > 256 mg/L | 256 mg/L (≈ 855 µM) |  |
| CSC(CP(=O)(O)C(C)N)C(=O)O (centres undefined) |  |  | 96% |  |  | 96% | 64 mg/L (≈ 282 µM) | 128 mg/L (≈ 563 µM) |  | 4 mg/L (≈ 17.6 µM) | > 256 mg/L | 4 mg/L (≈ 17.6 µM) | 256 mg/L (≈ 1130 µM) |  | 64 mg/L (≈ 282 µM) | 128 mg/L (≈ 563 µM) |  |
